From ChEMBL document CHEMBL1155990, “Synthesis of novel pyrazole carboxamide derivatives and discovery of modulators for apoptosis or autophagy in A549 lung cancer cells” (2009)
The source made the active and inactive calls. No cut-off for these calls is given here.

Each compound was assayed on A549 (assay: Anticancer activity against human A549 lung cancer cells assessed as decrease in cell viability at 10 uM after 24 hrs relative to control by MTT assay).
Format: functional
Summary of the method: (§1)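 A549 cells exposed to compound in culture medium; viability measured by MTT assay and expressed as % of untreated control (100%).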

Compound	Activity
CC(C)(C)c1ccc(Cn2nc(-c3ccc(Cl)cc3)cc2C(=O)NCCc2ccccc2F)cc1	Active
CC(C)(C)c1ccc(Cn2nc(-c3ccc(Cl)cc3)cc2C(=O)NCCc2ccccc2)cc1	59.32%
CC(C)(C)c1ccc(Cn2nc(-c3ccccc3)cc2C(=O)NCCc2ccc(F)cc2)cc1	inactive
COc1cccc(CCNC(=O)c2cc(-c3ccc(Cl)cc3)nn2Cc2ccc(C(C)(C)C)cc2)c1	45.52%
COc1cccc(CCNC(=O)c2cc(-c3ccccc3)nn2Cc2ccc(C(C)(C)C)cc2)c1	inactive
CC(C)(C)c1ccc(Cn2nc(-c3ccc(Cl)cc3)cc2C(=O)NCCc2ccc(F)cc2)cc1	Active
CC(C)(C)c1ccc(Cn2nc(-c3ccccc3)cc2C(=O)NCCc2ccccc2F)cc1	inactive
CC(C)(C)c1ccc(Cn2nc(-c3ccccc3)cc2C(=O)NCCc2ccccc2)cc1	inactive

The compounds below were run on A549 (assay: Anticancer activity against human A549 lung cancer cells assessed as decrease in cell viability at 10 uM after 48 hrs relative to control by MTT assay).
Format: functional
Summary of the method: as §1

Compound	Activity
CC(C)(C)c1ccc(Cn2nc(-c3ccc(Cl)cc3)cc2C(=O)NCCc2ccccc2F)cc1	Active
CC(C)(C)c1ccc(Cn2nc(-c3ccc(Cl)cc3)cc2C(=O)NCCc2ccccc2)cc1	44.46%
CC(C)(C)c1ccc(Cn2nc(-c3ccccc3)cc2C(=O)NCCc2ccc(F)cc2)cc1	inactive
COc1cccc(CCNC(=O)c2cc(-c3ccc(Cl)cc3)nn2Cc2ccc(C(C)(C)C)cc2)c1	24.07%
COc1cccc(CCNC(=O)c2cc(-c3ccccc3)nn2Cc2ccc(C(C)(C)C)cc2)c1	inactive
CC(C)(C)c1ccc(Cn2nc(-c3ccc(Cl)cc3)cc2C(=O)NCCc2ccc(F)cc2)cc1	Active
CC(C)(C)c1ccc(Cn2nc(-c3ccccc3)cc2C(=O)NCCc2ccccc2F)cc1	inactive
CC(C)(C)c1ccc(Cn2nc(-c3ccccc3)cc2C(=O)NCCc2ccccc2)cc1	inactive

What follows are compounds tested on A549 (assay: Anticancer activity against human A549 lung cancer cells assessed as decrease in cell viability at 20 uM after 24 hrs relative to control by MTT assay).
Format: functional, cell-based
Summary of the method: as §1

Compound	Activity
CC(C)(C)c1ccc(Cn2nc(-c3ccc(Cl)cc3)cc2C(=O)NCCc2ccccc2F)cc1	Active
CC(C)(C)c1ccc(Cn2nc(-c3ccc(Cl)cc3)cc2C(=O)NCCc2ccccc2)cc1	Active
CC(C)(C)c1ccc(Cn2nc(-c3ccccc3)cc2C(=O)NCCc2ccc(F)cc2)cc1	inactive
COc1cccc(CCNC(=O)c2cc(-c3ccc(Cl)cc3)nn2Cc2ccc(C(C)(C)C)cc2)c1	Active
COc1cccc(CCNC(=O)c2cc(-c3ccccc3)nn2Cc2ccc(C(C)(C)C)cc2)c1	inactive
CC(C)(C)c1ccc(Cn2nc(-c3ccc(Cl)cc3)cc2C(=O)NCCc2ccc(F)cc2)cc1	Active
CC(C)(C)c1ccc(Cn2nc(-c3ccccc3)cc2C(=O)NCCc2ccccc2F)cc1	inactive
CC(C)(C)c1ccc(Cn2nc(-c3ccccc3)cc2C(=O)NCCc2ccccc2)cc1	inactive

The compounds below were run on A549 (assay: Anticancer activity against human A549 lung cancer cells assessed as decrease in cell viability at 20 uM after 48 hrs relative to control by MTT assay).
Format: functional
Summary of the method: as §1

Compound	Activity
CC(C)(C)c1ccc(Cn2nc(-c3ccc(Cl)cc3)cc2C(=O)NCCc2ccccc2F)cc1	Active
CC(C)(C)c1ccc(Cn2nc(-c3ccccc3)cc2C(=O)NCCc2ccc(F)cc2)cc1	inactive
COc1cccc(CCNC(=O)c2cc(-c3ccc(Cl)cc3)nn2Cc2ccc(C(C)(C)C)cc2)c1	10.43%
COc1cccc(CCNC(=O)c2cc(-c3ccccc3)nn2Cc2ccc(C(C)(C)C)cc2)c1	inactive
CC(C)(C)c1ccc(Cn2nc(-c3ccccc3)cc2C(=O)NCCc2ccccc2F)cc1	inactive
CC(C)(C)c1ccc(Cn2nc(-c3ccccc3)cc2C(=O)NCCc2ccccc2)cc1	inactive

What follows are compounds tested on A549 (assay: Effect on human A549 lung cancer cell morphology assessed as rounding and detachment of cells at 20 uM after 24 hrs by inverted phase contrast microscopy).
Format: functional, cell-based
Summary of the method: (§2)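 A549 cells treated at 20 µM; morphology photographed at 200× under an inverted phase contrast microscope.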

Compound	Activity
CC(C)(C)c1ccc(Cn2nc(-c3ccc(Cl)cc3)cc2C(=O)NCCc2ccccc2)cc1	Active
COc1cccc(CCNC(=O)c2cc(-c3ccc(Cl)cc3)nn2Cc2ccc(C(C)(C)C)cc2)c1	Active

These compounds were tested on A549 (assay: Effect on human A549 lung cancer cell morphology assessed as vacuolation of cells at 20 uM after 24 hrs by inverted phase contrast microscopy).
Format: functional, cell-based
Summary of the method: as §2

Compound	Activity
CC(C)(C)c1ccc(Cn2nc(-c3ccc(Cl)cc3)cc2C(=O)NCCc2ccccc2F)cc1	Active
CC(C)(C)c1ccc(Cn2nc(-c3ccc(Cl)cc3)cc2C(=O)NCCc2ccc(F)cc2)cc1	Active

These compounds were tested on A549 (assay: Induction of apoptosis in human A549 lung cancer cells assessed as nuclear DNA fragmentation at 20 uM after 48 hrs by hoechst 33258 staining).
Format: functional, cell-based
Summary of the method: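 A549 cells treated at 20 µM for 48 h; chromatin condensation and DNA fragmentation visualized by Hoechst 33258 staining under fluorescence microscope (200×); compared with control, n = 3.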

Compound	Activity
CC(C)(C)c1ccc(Cn2nc(-c3ccc(Cl)cc3)cc2C(=O)NCCc2ccccc2)cc1	Active
COc1cccc(CCNC(=O)c2cc(-c3ccc(Cl)cc3)nn2Cc2ccc(C(C)(C)C)cc2)c1	Active

The compounds below were run on A549 (assay: Induction of autophagy in human A549 lung cancer cells assessed as acidic vesicle level at 20 uM after 24 hrs by acridine orange staining).
Format: functional, cell-based
Summary of the method: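 A549 cells treated 24 h; acidic cellular compartment volume visualized by acridine orange staining under fluorescence microscope (200×); compared with control, n = 3.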

Compound	Activity
CC(C)(C)c1ccc(Cn2nc(-c3ccc(Cl)cc3)cc2C(=O)NCCc2ccccc2F)cc1	Active
CC(C)(C)c1ccc(Cn2nc(-c3ccc(Cl)cc3)cc2C(=O)NCCc2ccc(F)cc2)cc1	Active

What follows are compounds tested on A549 (assay: Induction of necrosis in human A549 lung cancer cells assessed as LDH activity at 10 uM after 48 hrs).
Format: functional, cell-based
Summary of the method: (§3)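 A549 cells treated at 10 or 20 µM for 48 h; LDH activity measured in culture medium as necrosis marker; compared with control, n = 4.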

Compound	Activity
CC(C)(C)c1ccc(Cn2nc(-c3ccc(Cl)cc3)cc2C(=O)NCCc2ccccc2F)cc1	inactive
CC(C)(C)c1ccc(Cn2nc(-c3ccc(Cl)cc3)cc2C(=O)NCCc2ccccc2)cc1	inactive
COc1cccc(CCNC(=O)c2cc(-c3ccc(Cl)cc3)nn2Cc2ccc(C(C)(C)C)cc2)c1	inactive
CC(C)(C)c1ccc(Cn2nc(-c3ccc(Cl)cc3)cc2C(=O)NCCc2ccc(F)cc2)cc1	inactive

Each compound was assayed on A549 (assay: Induction of necrosis in human A549 lung cancer cells assessed as LDH activity at 20 uM after 48 hrs).
Format: functional, cell-based
Summary of the method: as §3

Compound	Activity
CC(C)(C)c1ccc(Cn2nc(-c3ccc(Cl)cc3)cc2C(=O)NCCc2ccccc2F)cc1	inactive
CC(C)(C)c1ccc(Cn2nc(-c3ccc(Cl)cc3)cc2C(=O)NCCc2ccccc2)cc1	inactive
COc1cccc(CCNC(=O)c2cc(-c3ccc(Cl)cc3)nn2Cc2ccc(C(C)(C)C)cc2)c1	inactive
CC(C)(C)c1ccc(Cn2nc(-c3ccc(Cl)cc3)cc2C(=O)NCCc2ccc(F)cc2)cc1	inactive

These compounds were tested on A549 (assay: Effect on human A549 lung cancer cell morphology assessed as rounding and detachment of cells at 20 uM after 48 hrs relative to control by inverted phase contrast microscopy).
Format: functional, cell-based
Summary of the method: as §2

Compound	Activity
CC(C)(C)c1ccc(Cn2nc(-c3ccc(Cl)cc3)cc2C(=O)NCCc2ccccc2F)cc1	Active
CC(C)(C)c1ccc(Cn2nc(-c3ccc(Cl)cc3)cc2C(=O)NCCc2ccccc2)cc1	Active
COc1cccc(CCNC(=O)c2cc(-c3ccc(Cl)cc3)nn2Cc2ccc(C(C)(C)C)cc2)c1	Active

These compounds were tested on A549 (assay: Effect on human A549 lung cancer cell morphology assessed as vacuolation of cells at 20 uM after 48 hrs relative to control by inverted phase contrast microscopy).
Format: functional, cell-based
Summary of the method: as §2

Compound	Activity
CC(C)(C)c1ccc(Cn2nc(-c3ccc(Cl)cc3)cc2C(=O)NCCc2ccc(F)cc2)cc1	Active
